From PubChem
A selection: hits, their analogues and other compounds. The true share with any hit is near 2.4%.
S100A4 MyoIIA = blocks human S100A4 binding to myosin IIA peptide; P26447; S100A4/TAMRA-MyoIIA peptide fluorescence polarization; inhibition, % at 10.7 µM; 360,000 compounds, 0.14% hits; AID 652163;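 active = mean inhibition of at least 70% across replicates, with every replicate also reaching that level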
Target sequence (P26447 whole entry, looked up): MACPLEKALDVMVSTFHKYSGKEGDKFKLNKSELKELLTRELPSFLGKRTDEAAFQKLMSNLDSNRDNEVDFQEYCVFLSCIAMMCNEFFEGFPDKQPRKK
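Material: S100A4 monomer protein | Medium: HEPES pH 7.2 with CaCl2, KCl, NaCl, DTT, Triton | Reagent: Labelled myosin peptide probe, 5 nM | Doses: One dose per compound | Times: 5 min incubation before reading | Benchmarks: Neutral control DMSO, positive control TFP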
CASP6 VEID inh = blocks human caspase-6 cleavage activity; P55212; purified caspase-6, Z-VEID-R110 cleavage fluorescence; inhibition, % at 12.5 µM; 350,000 compounds, 0.53% hits; AID 686996;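 active = mean inhibition across replicates at least about 35%, with every replicate also reaching that limit, limit read from the data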;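 also: 0% = median of neutral control wells and 100% = no fluorescence left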
Target sequence (P55212 24-179 limits assumed): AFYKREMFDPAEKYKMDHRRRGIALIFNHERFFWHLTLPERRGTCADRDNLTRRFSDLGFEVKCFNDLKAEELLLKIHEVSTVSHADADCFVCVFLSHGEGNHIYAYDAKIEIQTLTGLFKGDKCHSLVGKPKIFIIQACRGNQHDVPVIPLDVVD
Target sequence (P55212 194-293 limits assumed): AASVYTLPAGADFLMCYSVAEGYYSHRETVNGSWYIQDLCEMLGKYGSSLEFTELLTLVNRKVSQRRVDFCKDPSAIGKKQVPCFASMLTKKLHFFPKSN
ARNT-TACC3 inh = disruptors of human ARNT/TACC3 interaction | inhibition, % at 9.99 µM | Q9Y6A5 | 390,000 compounds, 0.66% hits | AlphaScreen His-ARNT PAS-B/GST-TACC3 binding, luminescence; TACC3 fragment carries E629A point mutation;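 active = mean inhibition of replicates at least 50% and at least half of replicates each reaching 50%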;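 also: 0% = complete ARNT plus TACC3 wells and 100% = ARNT alone without TACC3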
Ecoli rRNA inh = selective bacterial rRNA inhibition in E. coli; E. coli WT GFP vs humanized-ribosome RFP mutants, fluorescence, 24 h; active compounds read low; DMSO median 0, no signal -100; GFP signal change (wild-type ribosome), % (test concentration not listed); 350,000 compounds, 1.6% hits; AID 720706;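 active = significant combined selectivity score with lowered wild-type GFP, culture density cut under 30%, mutant RFP and density less affected; inactive = any of these conditions unmet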
PGC1a acetyl inh = PGC1a acetylation modulation, inhibitor mode; U2OS PGC1a acetylation, AlphaScreen anti-acetyl-lysine; with virally co-expressed GCN5 acetyltransferase; inhibition, % at 15.6 µM; 350,000 compounds, 0.17% hits;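 active = every replicate shows inhibition of at least 40%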;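 also: 0% = neutral control wells and 100% = positive control wells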
ERAP1 inh = ERAP1 (human) enzyme inhibition. Q9NZ08. recombinant ERAP1, Leu-AMC fluorescence, 60 min. inhibition, % at 10.7 µM. 340,000 compounds, 0.15% hits. AID 652197;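 active = mean replicate inhibition of at least 30%, or all replicates individually reaching that 30% level; inactive = mean below 30% and not every replicate reaching it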;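 also: 0% = neutral control wells and 100% = L-leucinethiol positive control wells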
Numbers without * were called inactive; . = no result given.

SMILES	S100A4 MyoIIA	CASP6 VEID inh	ARNT-TACC3 inh	Ecoli rRNA inh	PGC1a acetyl inh	ERAP1 inh
O=C(N/N=C/c1ccccn1)C(=O)N1CCCCCC1	0	-3	53*	14	3	0
CO[C@@H]1CN(C)C(=O)c2ccc(NC(C)=O)cc2OC[C@H](C)N(C(=O)c2cccnc2)C[C@H]1C	7	1	-6	1	0	1
Cc1cccc(N2C(=O)C(O)=C(C(=O)c3cccs3)C2c2ccccc2)n1 (stereo unspecified)	5	5	4	-32*	.	7
COC(=O)c1sccc1NC(=O)CC1C(=O)NCCN1C(=O)Nc1cc(Cl)ccc1OC (stereo unspecified)	-2	2	.	-22*	13	-2
O=C(C[C@H]1CC[C@H]2[C@@H](COC[C@H](O)CN2Cc2ccc(Oc3ccccc3)cc2)O1)Nc1nccs1	4	2	-2	-6	9	0
COc1cccc(C(=O)Nc2ccc3c(c2)OC[C@@H](C)N(CCc2ccccc2)C[C@@H](C)[C@@H](OC)CN(C)C3=O)c1	6	0	1	-5	-4	1
COc1ccc(CN(C)C[C@@H]2OCCCC[C@@H](C)Oc3ccc(NS(=O)(=O)c4cn(C)cn4)cc3C(=O)N([C@@H](C)CO)C[C@H]2C)cc1	8	1	17	1	24	-4
O=C(C[C@H]1CC[C@H]2[C@@H](COC[C@H](O)CN2C(=O)Nc2ccc(F)cc2)O1)NCCc1ccncc1	9	1	4	3	10	1
Cc1cccc(NCC(=O)N/N=C/c2cccc(Br)c2)c1	-16	0	-4	0	10	-1
CC1CCN(Cc2cc(=O)oc3ccc(C(C)C)cc23)CC1	-1	2	-9	-23*	4	3
C[C@H](CO)N1C[C@H](C)[C@H](CN(C)Cc2ccncc2)Oc2cc(C#C[C@@H](C)O)ccc2S1(=O)=O	-2	1	9	0	-2	0
COc1cccc(S(=O)(=O)N[C@H]2CC[C@H](CC(=O)NCc3ccncc3)O[C@@H]2CO)c1	-6	-1	-17	4	-4	1
O=C(NC(=S)NNC(=O)c1ccccc1O)c1cccc([N+](=O)[O-])c1	-1	14	77*	-20	.	-4
c1ccc(Nc2nc(-c3ccccc3)nc3ccccc23)cc1	-1	2	-6	-57	-21	0
O=C(C[C@@H]1CC[C@@H]2[C@H](COC[C@H](O)CN2C(=O)Nc2ccc(Cl)cc2)O1)NCC1CC1	0	-1	1	-39	5	-1
COc1ccccc1C=NN1CCCCCC1	2	-3	.	9	-4	-3
O=Cc1cn(CCOc2ccccc2F)c2ccccc12	11	-1	-1	-42*	3	-1
CC(C)CC#Cc1cnc2c(c1)C(=O)N([C@H](C)CO)C[C@H](C)[C@@H](CN(C)Cc1cncnc1)O2	-31	1	-7	0	4	2
NC(=NCCc1c[nH]c2ccccc12)NS(=O)(=O)c1ccc(F)cc1	2	1	-17	-20*	.	11
Cc1noc(C)c1S(=O)(=O)Nc1ccc2c(c1)C(=O)N([C@H](C)CO)C[C@H](C)[C@H](CN(C)Cc1ccc(Cl)c(Cl)c1)OCCCC[C@@H](C)O2	-4	2	-7	3	-1	0
CN(C)CCCNC(=O)[C@@H]1[C@@H](CO)[C@@H]2Cn3c(ccc(-c4cccc(F)c4)c3=O)[C@H]1N2	-2	1	.	4	7	1
Cc1cc(Cl)nc(-n2nc(C)cc2C)n1	0	-3	.	-32*	8	2
COc1ccccc1/C=C1\SC(=S)N(CCC(=O)Nc2cccc(O)c2)C1=O	2	-2	-6	-31*	.	3
Cc1cccc(CS(=O)(=O)c2nnc([C@H](Cc3ccccc3)NC(=O)OC(C)(C)C)o2)c1	.	.	-3	.	60*	.
Cc1ccc(C2C3=C(CC(C)(C)CC3=O)NC3=C2C(=O)c2ccccc23)cc1 (stereo unspecified)	.	.	-2	.	.	.
CCN(C(C)=O)c1cnc(C=NNC(N)=S)c2ccccc12	-5	33	86*	11	5	1
COc1ccc(C(CC(=O)c2ccc(C)cc2)Sc2ccccc2N)cc1 (stereo unspecified)	3	.	.	1	-4	-5
